What was measured:
[1] = target: geranylgeranyltransferase type-I (Rattus norvegicus, UniProt P53610+Q04631); test: Inhibition of rat Geranylgeranyl transferase (GGPT); type: protein-complex assay
[2] = target: T1, Protein farnesyltransferase (Homo sapiens, UniProt P49354+P49356); test: Inhibition of Farnesyltransferase from Ras-CVLS or Ras-CVLL in Cos-7 monkey kidney cells; type: cell-based, Chlorocebus aethiops
[3] = target: T1, Protein farnesyltransferase; test: In vitro inhibition of farnesyltransferase farnesylation of the H-ras oncogene; type: protein-complex assay
[4] = Oral bioavailability in mouse (nude) (dose of 25 mg/kg); type: ADME, organism-based; conditions: in vivo
Summary of the method: (§1)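 Serum pharmacokinetics in nude mice or cynomolgus monkeys after oral (po) or iv dosing. Compounds were given as hydrochloride salts in 20% HPβCD unless otherwise noted. Other formulations were the hydrochloride salt in saline, the micronized free base in 20% HPβCD or corn oil (po) with saline for iv, or the hydrochloride salt in 0.4% methyl cellulose (po).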

[5] = In vivo antitumor efficacy in nude mice 0-24 hr after intravenous dose of 25 mg/kg expressed as Area under the curve; type: ADME, organism-based; design: time < 24 hr, dose 25 mg/kg, route intravenous; conditions: mouse; summary of the method: as §1
[6] = In vivo antitumor efficacy in nude mice by injecting a dose of 25 mg/kg, as HCl salt in saline solution, iv and the serum half-life was determined; type: ADME, organism-based; design: dose 25 mg/kg, route intravenous; conditions: mouse
[7] = In vivo antitumor efficacy in nude mice 0-24 hr after iperoral dose of 25 mg/kg expressed as Area under the curve; type: ADME, organism-based; design: time < 24 hr, dose 25 mg/kg; conditions: mouse, po; summary of the method: as §1
[8] = In vivo antitumor efficacy after peroral dose of 25 mg/kg expressed as duration for which compound was present above IC50; type: ADME, organism-based; design: dose 25 mg/kg, route oral; conditions: po; summary of the method: as §1
[9] = (§2) Maximal plasma concentration in nude mice after 25 mg/kg oral dose; type: ADME, organism-based; design: dose 25 mg/kg, route oral; conditions: mouse; summary of the method: as §1
[10] = system: Mus musculus; test: In vivo antitumor efficacy after peroral dose of 25 mg/kg in mice expressed as duration for which compound was present above IC50; type: ADME, organism-based; design: dose 25 mg/kg, route oral; conditions: po; summary of the method: as §1
[11] = In vivo antitumor efficacy in nude mice 0-24 hr after peroral dose of 25 mg/kg expressed as Area under the curve; type: ADME, organism-based; design: time < 24 hr, dose 25 mg/kg, route oral; conditions: nude, mouse, po; summary of the method: as §1
[12] = In vivo antitumor efficacy in nude mice by injecting a dose of 25 mg/kg iv and serum half-life was determined; type: ADME, organism-based; design: dose 25 mg/kg, route intravenous; conditions: mouse; summary of the method: as §1
[13] = In vivo antitumor efficacy in nude mice by injecting a dose of 25 mg/kg, as HCl salt in saline solution, iv and the total drug exposure was determined. (0-24hr); type: ADME, organism-based; design: time < 24 hr, dose 25 mg/kg, route intravenous; conditions: mouse
[14] = as §2; type: ADME, organism-based; design: dose 25 mg/kg, route oral; conditions: mouse; remark: listed apart in the source
[15] = Oral bioavailability in mouse (nude) (dose 25 mg/kg i.v.); type: ADME, organism-based; conditions: in vivo
[16] = In vivo antitumor efficacy in nude mice by injecting a dose of 25 mg/kg, as HCl salt in saline solution, perorally and the total drug exposure was determined (0-24hr); type: ADME, organism-based; design: time < 24 hr, dose 25 mg/kg, route oral; conditions: mouse, po
[17] = system: Mus musculus; test: In vivo antitumor efficacy in nude mice by injecting a dose of 25 mg/kg, as HCl salt in saline solution, perorally and the duration of action was reported; type: ADME, organism-based; design: dose 25 mg/kg, route oral; conditions: po
[18] = In vivo antitumor efficacy peroral dose of 25 mg/kg expressed as duration for which compound was present above IC50; type: ADME, organism-based; design: dose 25 mg/kg, route oral; conditions: po; summary of the method: as §1
[19] = target: T1, Protein farnesyltransferase; test: In vitro inhibition of farnesyltransferase farnesylation of H-ras at […]

O=C(C(c1ccccc1)c1ccccc1)N1CCN(C2c3ccc(Cl)cc3CCc3cccnc32)CC1 (centres undefined)
IC50 [1]: > 50 µM

CC(=O)C1CCC(C(=O)N2CCN(C3c4ccc(Cl)cc4CCc4cccnc43)CC2)CC1 (centres undefined)
IC50 [2]: 4.9 µM
IC50 [3]: 1.24 µM
IC50 [1]: > 43 µM

CN(C)c1ccc(CC(=O)N2CCN(C3c4ccc(Cl)cc4CCc4cccnc43)CC2)cc1 (centres undefined)
IC50 [1]: 42 µM

O=C(Cc1cc[n+]([O-])cc1)N1CCN([C@@H]2c3ccc(Cl)cc3CCc3cccnc32)CC1
bioavailability [4]: 53%
AUC at 24 h [5]: 11300 ng·h/mL
half-life [6]: 1.1 h
AUC at 24 h [7]: 6000 ng·h/mL
IC50 [3]: 1.2 µM
Time above IC50 [8]: 2 h
Cmax [9]: 3 µM

N[C@@H](CO)C(=O)N1CCC(CC(=O)N2CCN(C3c4ccc(Cl)cc4CCc4cc(Br)cnc43)CC2)CC1 (some centres undefined)
IC50 [2]: 1.05 µM
IC50 [3]: 0.104 µM
IC50 [1]: > 33 µM

CN1CCC(NC(=O)N2CCN(C3c4ccc(Cl)cc4CCc4cc(Br)cnc43)CC2)CC1 (centres undefined)
IC50 [2]: 0.53 µM
IC50 [3]: 0.041 µM
IC50 [1]: > 38 µM

CN1CCC(CC(=O)N2CCN([C@@H]3c4ccc(Cl)cc4CCc4cc(Br)cnc43)CC2)CC1
IC50 [1]: > 38 µM

O=C(Cc1ccc[n+]([O-])c1)N1CCN(C2c3ccc(Cl)cc3CCc3cccnc32)CC1 (centres undefined)
Time above IC50 [10]: 4 h
bioavailability [4]: 89%
AUC at 24 h [5]: 12300 ng·h/mL
AUC at 24 h [11]: 11000 ng·h/mL
half-life [12]: 0.6 h
Cmax [9]: 12 µM

CN1CCC(CC(=O)N2CCN([C@H]3c4ccc(Cl)cc4CCc4cc(Br)cnc43)CC2)CC1
IC50 [1]: > 38 µM

CN1CCCC(CC(=O)N2CCN(C3c4ccc(Cl)cc4CCc4cc(Br)cnc43)CC2)C1 (centres undefined)
AUC at 24 h [13]: 14900 ng·h/mL
Cmax [14]: 2 µM
bioavailability [15]: 100%
half-life [6]: 5.7 h
AUC at 24 h [16]: 17000 ng·h/mL
Time above IC50 [17]: 24 h
IC50 [1]: > 38 µM

O=C(Cc1cccnc1)N1CCN(C2c3ccc(Cl)cc3CCc3cc(Br)cnc32)CC1 (centres undefined)
IC50 [2]: 0.85 µM
IC50 [3]: 0.17 µM
IC50 [1]: > 10 µM

O=C(Cc1ccc[n+]([O-])c1)N1CCN(C2c3ccc(Cl)cc3CCc3cc(Br)cnc32)CC1 (centres undefined)
bioavailability [4]: 100%
AUC at 24 h [5]: 24000 ng·h/mL
Time above IC50 [18]: 6 h
AUC at 24 h [11]: 34800 ng·h/mL
half-life [12]: 1 h
Cmax [9]: 45.4 µM

CN(C(=O)N1CCN(C2c3ccc(Cl)cc3CCc3cccnc32)CC1)c1ccncc1 (centres undefined)
inhibition [19]: 0%

O=C(Cc1ccccn1)N1CCN(C2c3ccc(Cl)cc3CCc3cccnc32)CC1 (centres undefined)
IC50 [1]: > 46 µM

O=C(Cc1ccc(Br)cc1)N1CCN(C2c3ccc(Cl)cc3CCc3cccnc32)CC1 (centres undefined)
IC50 [2]: 5.1 µM
IC50 [1]: > 50 µM

O=C(Cc1cc[n+]([O-])cc1)N1CCN([C@H]2c3ccc(Cl)cc3CCc3cccnc32)CC1
Time above IC50 [10]: 4 h
AUC at 24 h [13]: 21500 ng·h/mL
bioavailability [4]: 72%
IC50 [2]: 5 µM
AUC at 24 h [11]: 15500 ng·h/mL
IC50 [3]: 0.49 µM
half-life [12]: 0.8 h
Cmax [9]: 10 µM

O=C(CN1C(=O)c2ccccc2C1=O)N1CCN(C2c3ccc(Cl)cc3CCc3cccnc32)CC1 (centres undefined)
IC50 [1]: > 40 µM

O=C(Nc1ccccc1)N1CCN(C2c3ccc(Cl)cc3CCc3cccnc32)CC1 (centres undefined)
IC50 [3]: 1.09 µM
IC50 [1]: > 40 µM

O=C(Nc1cccnc1)N1CCN([C@H]2c3ccc(Cl)cc3CCc3cccnc32)CC1
IC50 [2]: 7.3 µM
IC50 [3]: 0.46 µM
